“Also recorded” adds a separate entry of the source.
What was measured:
Format in all cases: biochemical, bovine
[1] = target: T1, NADH:ubiquinone oxidoreductase (complex I) (Bos taurus, UniProt P25708); assay: NADH:APAD+ transhydrogenation
[2] = target: T1, NADH:ubiquinone oxidoreductase (complex I); assay: NADH:FeCN oxidoreduction; settings: 0.1 mM NADH, 1 mM FeCN, pH 7.5, 32 °C
[3] = target: T1, NADH:ubiquinone oxidoreductase (complex I); assay: NADH:HAR oxidoreduction
[4] = target: T1, NADH:ubiquinone oxidoreductase (complex I); assay: Kinetic isotope effect in NAD; settings: 1 mM FeCN, pH 7.5, 32 °C
[5] = target: T1, NADH:ubiquinone oxidoreductase (complex I); assay: Kinetic isotope effect in NAD; settings: 3.5 mM HAR, pH 7.5, 32 °C
Method in brief: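 Bovine heart complex I with hexaammineruthenium(III) as acceptor, at 32 °C. Donor concentration series used NADH, [4R-2H]NADH, [4S-2H]NADH, APADH and [4S-2H]APADH in 20 mM Tris-HCl pH 7.5. pH dependence was measured with NADH versus [4S-2H]NADH at 0.1 mM. Reactions were enzyme-initiated and read at 340–380 nm (ε 4.81 mM–1 cm–1). Background-subtracted initial rates over ~15 s; mean of ≥3 measurements.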

Row | Compound | IC50 for inhibition of the APAD+ reaction ([1]; 0.1 mM NADH, 1 mM APAD+, pH 7.5, 32 °C) | IC50 for inhibition of the FeCN reaction [2] | IC50 for inhibition of the HAR reaction ([3]; 0.1 mM NADH, 3.5 mM HAR, pH 7.5, 32 °C) | KIE in the APAD(H/D):FeCN reaction [4] | KIE in the APAD(H/D):HAR reaction [5] | IC50 [1] | IC50 for inhibition of the FeCN reaction ([2]; listed as Adenosine) | IC50 [3]
1 | NC(=O)c1ccc[n+]([C@@H]2O[C@H](COP(=O)([O-])O)[C@@H](O)[C@H]2O)c1 [NMN^+, nicotinamide mononucleotide] | does not inhibit; also recorded: no inhibition | does not inhibit; also recorded: no inhibition | does not inhibit; also recorded: no inhibition |  |  |  |  | 
2 | [2H]C1C=CN(C2OC(COP(=O)(O)OP(=O)(O)OCC3OC(n4cnc5c(N)ncnc54)C(O)C3O)C(O)C2O)C=C1C(C)=O (stereo not drawn) [S-APADD, [4S-^2H]APADH] |  |  |  | ~6.5 | ~3.5 |  |  | 
3 | Nc1ncnc2c1ncn2[C@@H]1O[C@H](CO)[C@@H](O)[C@H]1O [adenosine] |  | no inhibition ^b |  |  |  | 10 mM | no discernible inhibition | 7 mM

Source: publication PMC3680915 (Biochemistry, 2013)
